According to ChEMBL document CHEMBL3627613, “4-Aminoquinoline derivatives as novel Mycobacterium tuberculosis GyrB inhibitors: Structural optimization, synthesis and biological evaluation” (Eur J Med Chem, 2015):
Values after ≈ are worked out from the molar mass of the structure shown.

Assays:
DNA gyrase subunit B = DNA gyrase subunit B (Mycobacterium smegmatis, UniProt P0C559); assay: Inhibition of Mycobacterium smegmatis DNA gyrase B expressed in Escherichia coli BL21 (DE3) pLysS cells assessed as reduction in ATPase activity incubated for 100 mins by inorganic phosphate detection assay; parameters: species or system Mycolicibacterium smegmatis
[1] = molecular target: DNA gyrase subunit A/DNA gyrase subunit B (Mycobacterium tuberculosis (strain ATCC 25618 / H37Rv), UniProt P9WG45+P9WG47); assay: Inhibition of DNA gyrase GyrA/GyrB in Mycobacterium tuberculosis incubated for 30 mins assessed as reduction in supercoiling of relaxed relaxed pBR322 DNA by ethidium bromide staining based agarose gel electrophoresis method
[2] = test system: Mycobacterium tuberculosis; assay: Antimycobacterial activity against Mycobacterium tuberculosis H37Rv assessed as growth inhibition incubated for 7 days by microplate alamar blue assay; type: functional; conditions: 168 h
How it was run: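 M. tuberculosis H37Rv inoculum from fresh LJ medium, resuspended in 7H9 broth (0.1% casitone, 0.5% glycerol, OADC), set to McFarland No. 1 and diluted 1:20. Two-fold serial compound dilutions in 7H9-S, with growth and sterile controls. Incubated 7 days at 37 °C, then alamar blue overnight. MIC is the lowest concentration preventing the blue-to-pink colour change.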

[3] = Cytotoxicity against mouse RAW264.7 cells assessed as inhibition of cell viability at 50 uM incubated for 48 hrs at 37 degC by MTT assay relative to control; type: cell-based; conditions: read-out: INH
How it was run: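 RAW 264.7 mouse macrophages, 5×10^5 cells per well, exposed to compound for 48 h at 37 °C under 5% CO2. MTT added 4 h before the end. Formazan dissolved in DMSO and absorbance read at 560 nm against blank. Triplicates, run twice.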

Sequence of DNA gyrase subunit A/DNA gyrase subunit B (P9WG45 whole entry): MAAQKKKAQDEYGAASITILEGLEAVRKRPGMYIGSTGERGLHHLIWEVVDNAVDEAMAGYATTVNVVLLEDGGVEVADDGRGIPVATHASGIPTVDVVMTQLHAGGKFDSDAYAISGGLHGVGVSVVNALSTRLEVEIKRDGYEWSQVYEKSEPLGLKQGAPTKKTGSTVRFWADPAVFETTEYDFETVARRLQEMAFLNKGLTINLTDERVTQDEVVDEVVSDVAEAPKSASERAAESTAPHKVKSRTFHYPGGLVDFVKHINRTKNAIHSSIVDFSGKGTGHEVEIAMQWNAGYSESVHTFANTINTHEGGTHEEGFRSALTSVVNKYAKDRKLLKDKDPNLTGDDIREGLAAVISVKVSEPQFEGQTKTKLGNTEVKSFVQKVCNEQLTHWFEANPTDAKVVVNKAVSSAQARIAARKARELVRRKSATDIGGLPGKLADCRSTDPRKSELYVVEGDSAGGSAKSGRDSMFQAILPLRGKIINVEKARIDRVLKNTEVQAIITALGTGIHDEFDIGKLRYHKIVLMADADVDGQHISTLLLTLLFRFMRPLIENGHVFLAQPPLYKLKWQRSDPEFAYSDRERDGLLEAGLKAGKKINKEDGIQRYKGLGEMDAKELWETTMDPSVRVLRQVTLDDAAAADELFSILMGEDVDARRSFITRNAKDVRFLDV
Sequence of DNA gyrase subunit A/DNA gyrase subunit B (P9WG47 whole entry): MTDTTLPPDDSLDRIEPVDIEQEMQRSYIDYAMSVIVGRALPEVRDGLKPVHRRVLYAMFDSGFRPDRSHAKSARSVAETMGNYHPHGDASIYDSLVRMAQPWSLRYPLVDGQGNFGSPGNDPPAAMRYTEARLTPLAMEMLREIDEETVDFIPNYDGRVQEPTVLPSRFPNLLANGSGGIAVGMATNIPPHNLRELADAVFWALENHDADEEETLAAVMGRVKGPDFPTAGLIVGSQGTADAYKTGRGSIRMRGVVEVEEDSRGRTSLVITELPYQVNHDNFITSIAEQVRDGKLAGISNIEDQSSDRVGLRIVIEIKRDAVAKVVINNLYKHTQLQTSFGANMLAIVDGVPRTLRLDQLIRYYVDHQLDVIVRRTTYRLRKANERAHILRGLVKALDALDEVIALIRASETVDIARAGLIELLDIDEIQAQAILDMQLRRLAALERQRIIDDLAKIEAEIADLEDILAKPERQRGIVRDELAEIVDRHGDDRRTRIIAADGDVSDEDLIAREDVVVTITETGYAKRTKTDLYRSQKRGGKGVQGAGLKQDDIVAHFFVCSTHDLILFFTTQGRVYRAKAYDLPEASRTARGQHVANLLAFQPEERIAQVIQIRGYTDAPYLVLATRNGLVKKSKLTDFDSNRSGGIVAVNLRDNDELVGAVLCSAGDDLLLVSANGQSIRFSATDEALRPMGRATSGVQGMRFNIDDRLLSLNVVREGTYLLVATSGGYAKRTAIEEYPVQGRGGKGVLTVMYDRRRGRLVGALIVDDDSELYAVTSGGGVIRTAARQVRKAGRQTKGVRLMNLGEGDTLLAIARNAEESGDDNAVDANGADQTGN
Sequence of DNA gyrase subunit B (P0C559 whole entry): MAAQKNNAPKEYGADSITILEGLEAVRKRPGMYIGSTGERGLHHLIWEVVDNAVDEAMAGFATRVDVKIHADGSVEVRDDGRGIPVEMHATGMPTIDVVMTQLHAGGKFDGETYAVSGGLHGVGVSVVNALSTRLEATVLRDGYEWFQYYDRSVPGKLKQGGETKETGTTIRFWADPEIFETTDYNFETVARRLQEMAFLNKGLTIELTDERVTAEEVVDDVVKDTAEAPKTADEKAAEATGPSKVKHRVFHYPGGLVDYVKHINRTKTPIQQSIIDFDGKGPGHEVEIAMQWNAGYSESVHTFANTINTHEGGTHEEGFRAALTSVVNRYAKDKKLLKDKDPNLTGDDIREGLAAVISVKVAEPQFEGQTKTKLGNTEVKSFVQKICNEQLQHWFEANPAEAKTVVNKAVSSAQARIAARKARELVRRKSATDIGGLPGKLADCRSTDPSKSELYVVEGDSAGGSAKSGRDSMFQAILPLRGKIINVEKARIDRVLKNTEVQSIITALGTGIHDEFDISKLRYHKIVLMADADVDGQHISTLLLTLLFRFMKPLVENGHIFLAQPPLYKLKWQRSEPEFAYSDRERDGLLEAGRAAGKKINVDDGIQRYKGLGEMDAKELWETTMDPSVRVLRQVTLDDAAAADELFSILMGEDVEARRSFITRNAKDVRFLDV

## CCOC(=O)c1cnc2ccc(OC)cc2c1Nc1ccc(OCCCN2CCN(CC)CC2)cc1
DNA gyrase subunit B
  IC50: 15.9 µM
[1]
  IC50: 6.85 µM
[2]
  MIC: 11.6 µM (≈ 5.7 µg/mL)
[3]
  cytotoxicity at 48 h, 50 µM: 21.6%

## CCOC(=O)c1cnc2ccc(F)cc2c1Nc1ccc(OCCCN2CCN(CC)CC2)cc1
DNA gyrase subunit B
  IC50: 23.6 µM
[1]
  IC50: 11.8 µM
[2]
  MIC: 3.25 µM (≈ 1.56 µg/mL)
[3]
  cytotoxicity at 48 h, 50 µM: 21.6%

## CCN1CCN(CCCOc2ccc(Nc3c(C(=O)NN)cnc4ccc(OC)cc34)cc2)CC1
DNA gyrase subunit B
  IC50: 12.6 µM
[1]
  IC50: 5.89 µM
[2]
  MIC: 11.6 µM (≈ 5.57 µg/mL)
[3]
  cytotoxicity at 48 h, 50 µM: 2.72%

## COc1ccc2ncc(C(=O)NN)c(Nc3ccc(OCCCN4CCOCC4)cc3)c2c1
DNA gyrase subunit B
  IC50: 10.6 µM
[1]
  IC50: 10.4 µM
[2]
  MIC: 55.4 µM (≈ 25 µg/mL)
[3]
  cytotoxicity at 48 h, 50 µM: 6.26%

## NNC(=O)c1cnc2ccccc2c1Nc1ccc(OCCCN2CCOCC2)cc1
DNA gyrase subunit B
  IC50: 0.97 µM
[1]
  IC50: 0.72 µM
[2]
  MIC: 2.4 µM (≈ 1.01 µg/mL)
[3]
  cytotoxicity at 48 h, 50 µM: 44.6%

## CCOC(=O)c1cnc2ccc(C(F)(F)F)cc2c1Nc1ccc(OCCCN2CCN(CC)CC2)cc1
DNA gyrase subunit B
  IC50: 0.97 µM
[1]
  IC50: 0.69 µM
[2]
  MIC: 2.94 µM (≈ 1.56 µg/mL)
[3]
  cytotoxicity at 48 h, 50 µM: 27.3%

## O=C(O)c1cnc2ccccc2c1Nc1ccc(OCCCN2CCOCC2)cc1
DNA gyrase subunit B
  IC50: > 50 µM
[1]
  IC50: 21.8 µM
[2]
  MIC: 30.7 µM (≈ 12.5 µg/mL)
[3]
  cytotoxicity at 48 h, 50 µM: 11.3%

## COc1ccc2ncc(C(=O)O)c(Nc3ccc(OCCCN4CCOCC4)cc3)c2c1
DNA gyrase subunit B
  IC50: 20.6 µM
[1]
  IC50: 12.9 µM
[2]
  MIC: 57.1 µM (≈ 25 µg/mL)
[3]
  cytotoxicity at 48 h, 50 µM: 11.4%

## CCN1CCN(CCCNc2ccc(Nc3c(C(=O)NN)cnc4ccc(F)cc34)cc2)CC1
DNA gyrase subunit B
  IC50: 1.15 µM
[1]
  IC50: 0.82 µM
[2]
  MIC: 3.3 µM (≈ 1.54 µg/mL)
[3]
  cytotoxicity at 48 h, 50 µM: 6.11%

## CCOC(=O)c1cnc2ccc(F)cc2c1Nc1ccc(NCCCN2CCN(CC)CC2)cc1
DNA gyrase subunit B
  IC50: 16.9 µM
[1]
  IC50: 7.99 µM
[2]
  MIC: 13 µM (≈ 6.25 µg/mL)
[3]
  cytotoxicity at 48 h, 50 µM: 20.2%

## CCOC(=O)c1cnc2ccc(OC)cc2c1Nc1ccc(OCCCN2CCOCC2)cc1
DNA gyrase subunit B
  IC50: 14.9 µM
[1]
  IC50: 13.3 µM
[2]
  MIC: 13.3 µM (≈ 6.22 µg/mL)
[3]
  cytotoxicity at 48 h, 50 µM: 21.2%

## CO[C@@H]1[C@@H](OC(N)=O)[C@@H](O)[C@H](Oc2ccc3c(O)c(NC(=O)c4ccc(O)c(CC=C(C)C)c4)c(=O)oc3c2C)OC1(C)C [NOVOBIOCIN]
[2]
  MIC: > 200 µM

## CCN1CCN(CCCNc2ccc(Nc3c(C(=O)NN)cnc4ccccc34)cc2)CC1
DNA gyrase subunit B
  IC50: 10.8 µM
[1]
  IC50: 9.42 µM
[2]
  MIC: 13.5 µM (≈ 6.04 µg/mL)
[3]
  cytotoxicity at 48 h, 50 µM: 3.36%

## CCN1CCN(CCCOc2ccc(Nc3c(C(=O)NN)cnc4ccc(F)cc34)cc2)CC1
DNA gyrase subunit B
  IC50: 2.92 µM
[1]
  IC50: 2.96 µM
[2]
  MIC: 3.34 µM (≈ 1.56 µg/mL)
[3]
  cytotoxicity at 48 h, 50 µM: 11.9%

## CCN1CCN(CCCOc2ccc(Nc3c(C(=O)NN)cnc4ccccc34)cc2)CC1
DNA gyrase subunit B
  IC50: 28.4 µM
[1]
  IC50: 16.7 µM
[2]
  MIC: 13.9 µM (≈ 6.25 µg/mL)
[3]
  cytotoxicity at 48 h, 50 µM: 18.2%

## CCOC(=O)c1cnc2ccccc2c1Nc1ccc(NCCCN2CCOCC2)cc1
DNA gyrase subunit B
  IC50: 17.9 µM
[1]
  IC50: 8.73 µM
[2]
  MIC: 14.4 µM (≈ 6.25 µg/mL)
[3]
  cytotoxicity at 48 h, 50 µM: 1.82%

## CCOC(=O)c1cnc2ccc(C(F)(F)F)cc2c1Nc1ccc(OCCCN2CCOCC2)cc1
DNA gyrase subunit B
  IC50: 38.8 µM
[1]
  IC50: 16.4 µM
[2]
  MIC: 43.1 µM (≈ 21.7 µg/mL)
[3]
  cytotoxicity at 48 h, 50 µM: 20.2%

## NNC(=O)c1cnc2ccc(F)cc2c1Nc1ccc(OCCCN2CCOCC2)cc1
DNA gyrase subunit B
  IC50: 20.9 µM
[1]
  IC50: 21.4 µM
[2]
  MIC: 28.4 µM (≈ 12.5 µg/mL)
[3]
  cytotoxicity at 48 h, 50 µM: 13.7%

## COc1ccc2ncc(C(=O)NN)c(Nc3ccc(NCCCN4CCOCC4)cc3)c2c1
DNA gyrase subunit B
  IC50: 44.9 µM
[1]
  IC50: 15.3 µM
[2]
  MIC: 27.8 µM (≈ 12.5 µg/mL)
[3]
  cytotoxicity at 48 h, 50 µM: 9.59%

## NNC(=O)c1ccncc1 [ISONIAZID]
[2]
  MIC: 0.66 µM (≈ 0.0905 µg/mL)

## CO[C@H]1/C=C/O[C@@]2(C)Oc3c(C)c(O)c4c(O)c(c(/C=N/N5CCN(C)CC5)c(O)c4c3C2=O)NC(=O)/C(C)=C\C=C\[C@H](C)[C@H](O)[C@@H](C)[C@@H](O)[C@@H](C)[C@H](OC(C)=O)[C@@H]1C [RIFAMPIN]
[2]
  MIC: 0.23 µM (≈ 0.189 µg/mL)

## COc1c(N2C[C@@H]3CCCN[C@@H]3C2)c(F)cc2c(=O)c(C(=O)O)cn(C3CC3)c12 [MOXIFLOXACIN]
DNA gyrase subunit B
  IC50: > 50 µM
[2]
  MIC: 1.26 µM (≈ 0.506 µg/mL)
